Changes are numbered by the printed parent chain. Names and notes keep the numbering of the source.

Drawing on ChEMBL document CHEMBL1147081, “Structure of the deacetylase LpxC bound to the antibiotic CHIR-090: Time-dependent inhibition and specificity in ligand binding” (Proc Natl Acad Sci U S A, 2007), this text covers Km, kcat and kcat/Km for four proteins.

Substrate in data set [1]: C[C@@H](O)[C@H](NC(=O)c1ccc(C#Cc2ccc(CN3CCOCC3)cc2)cc1)C(=O)NO
The experiment in a line: Activity of Rhizobium leguminosarum LpxC S214G mutant. Summed up: (§1)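 Wild-type and site-directed mutant LpxC (E. coli, R. leguminosarum) expressed and purified, then assayed by a previously described method. Substrate was UDP-3-O-(R-3-hydroxymyristoyl)-N-acetylglucosamine, varied for Michaelis–Menten analysis. KM and kcat came from data sets pooling multiple independent experiments.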

Substrate in data set [2]: C[C@@H](O)[C@H](NC(=O)c1ccc(C#Cc2ccc(CN3CCOCC3)cc2)cc1)C(=O)NO
The experiment in a line: Ratio of Kcat to Km of Rhizobium leguminosarum LpxC S214G mutant. Summed up: as §1

Substrate in data set [3]: C[C@@H](O)[C@H](NC(=O)c1ccc(C#Cc2ccc(CN3CCOCC3)cc2)cc1)C(=O)NO
The experiment in a line: Activity of Rhizobium leguminosarum LpxC W206Q/S214G mutant. Summed up:
as §1

Substrate in data set [4]: C[C@@H](O)[C@H](NC(=O)c1ccc(C#Cc2ccc(CN3CCOCC3)cc2)cc1)C(=O)NO
The experiment in a line: Ratio of Kcat to Km of Rhizobium leguminosarum LpxC W206Q/S214G mutant. Summed up:
as §1

Substrate in data set [5]: C[C@@H](O)[C@H](NC(=O)c1ccc(C#Cc2ccc(CN3CCOCC3)cc2)cc1)C(=O)NO
The experiment in a line: Ratio of Kcat to Km for Escherichia coli LpxC. The method in brief:
as §1

Substrate in data set [6]: C[C@@H](O)[C@H](NC(=O)c1ccc(C#Cc2ccc(CN3CCOCC3)cc2)cc1)C(=O)NO
The experiment in a line: Activity of Escherichia coli LpxC. Summed up:
as §1

Substrate in data set [7]: C[C@@H](O)[C@H](NC(=O)c1ccc(C#Cc2ccc(CN3CCOCC3)cc2)cc1)C(=O)NO
The experiment in a line: Activity of Escherichia coli LpxC Q202W/G210S mutant. Summed up: as §1

Substrate in data set [8]: C[C@@H](O)[C@H](NC(=O)c1ccc(C#Cc2ccc(CN3CCOCC3)cc2)cc1)C(=O)NO
The experiment in a line: Ratio of Kcat to Km of Escherichia coli LpxC Q202W/G210S mutant. Summed up:
as §1

B1: UDP-3-O-acyl-N-acetylglucosamine deacetylase (Rhizobium leguminosarum bv. trifolii (strain WSM1325)), C6ARS9 S214G (protein)
chain: MAIGLLGFQTTVSRPVTLSGTGVHSGAEVSITLNPAESDTGVVFQRLHDNGDITELKAVSSQVGNTDLCTVLGFSPAHSVATIEHVMAAVYALGLDNVVIEVQGSEMPIMDGSSLPFVEAIEQVGLVSLGVKRRYIRITKPVRIEHGGSWSEFRPYDGTRFEVEIDFECPLIGRQKWAGDMTPAVFKAELSRARTFGFMRDVERLWASGHALGGSLENSVVISDDNTVINVEGLRYAKDEFVRHKTLDAVGDLSLAGVQFIGCYRSYRGGHKMNANALKALLADSSAYEVVETSTPRQRVAARELIAVSASEFAPWSA
B1: in data set [1], the Km turned out to be 3.9 µM and the kcat stood at 0.12 s⁻¹. The kcat/Km in data set [2] is 3.1 10^4/M/s.

B2: UDP-3-O-acyl-N-acetylglucosamine deacetylase (Rhizobium leguminosarum bv. trifolii (strain WSM1325)), C6ARS9 W206Q,S214G (protein)
chain: B1 chain with W206Q
For the protein B2, in data set [3], the Km is 10 µM and the turnover number (kcat) came out at 0.14 s⁻¹. The kcat/Km in data set [4] is 1.4 10^4/M/s.

B3: UDP-3-O-acyl-N-acetylglucosamine deacetylase (Escherichia coli K-12), P0A725 (protein)
chain: MIKQRTLKRIVQATGVGLHTGKKVTLTLRPAPANTGVIYRRTDLNPPVDFPADAKSVRDTMLCTCLVNEHDVRISTVEHLNAALAGLGIDNIVIEVNAPEIPIMDGSAAPFVYLLLDAGIDELNCAKKFVRIKETVRVEDGDKWAEFKPYNGFSLDFTIDFNHPAIDSSNQRYAMNFSADAFMRQISRARTFGFMRDIEYLQSRGLCLGGSFDCAIVVDDYRVLNEDGLRFEDEFVRHKMLDAIGDLFMCGHNIIGAFTAYKSGHALNNKLLQAVLAKQEAWEYVTFQDDAELPLAFKAPSAVLA
Consider B3, for which the kcat/Km in data set [5] is 1.1 10^6/M/s. In addition, in data set [6], the Michaelis constant (Km) came out at 4 µM and the kcat turned out to be 4.2 s⁻¹.

B4: UDP-3-O-acyl-N-acetylglucosamine deacetylase (Escherichia coli K-12), P0A725 Q202W,G210S (protein)
chain: B3 chain with Q202W, G210S
In the case of B4, in data set [7], the Km amounted to 11 µM and the kcat was 1.6 s⁻¹. For the same protein, the catalytic efficiency (kcat/Km) in data set [8] is 1.5 10^6/M/s.
